According to ChEMBL document CHEMBL3232719 (J Med Chem, 2014):
The source made the active and inactive calls. The rule behind the calls is not given here.

How the values were obtained:
26S proteasome [1] = experiment: Inhibition of trypsin-like activity of human 20S proteasome using Ac-RLR-AMC as substrate; assay type: protein-complex assay
26S proteasome [2] = experiment: Inhibition of chymotrypsin-like activity of human 20S proteasome using Suc-LLVY-AMC as substrate; assay type: protein-complex assay
26S proteasome [3] = experiment: Inhibition of caspase-like activity of human 20S proteasome using Ac-nLPnLD-AMC as substrate; assay type: protein-complex assay
HCT-116 [4] = experiment: Inhibition of human HCT116 cell growth; assay type: functional, cell-based
[5] = molecular target: T1, Proteasome subunit beta type-8 (Homo sapiens, UniProt P28062); experiment: Inhibition of beta5i subunit of immunoproteasome (unknown origin) by active-site ELISA
T1 sequence (P28062 whole entry): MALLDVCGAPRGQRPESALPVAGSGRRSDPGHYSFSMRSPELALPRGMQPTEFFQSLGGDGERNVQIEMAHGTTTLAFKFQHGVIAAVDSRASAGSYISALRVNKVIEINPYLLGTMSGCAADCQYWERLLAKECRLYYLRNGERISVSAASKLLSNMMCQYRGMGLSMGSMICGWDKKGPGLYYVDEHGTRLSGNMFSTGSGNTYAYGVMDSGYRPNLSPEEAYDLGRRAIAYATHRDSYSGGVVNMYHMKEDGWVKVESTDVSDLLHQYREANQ

[6] = molecular target: T2, Proteasome Macropain subunit MB1 (Homo sapiens) (UniProt P28074); experiment: Binding affinity to beta5 subunit of 20S proteasome (unknown origin) assessed as dissociation half-life
T2 sequence (whole entry): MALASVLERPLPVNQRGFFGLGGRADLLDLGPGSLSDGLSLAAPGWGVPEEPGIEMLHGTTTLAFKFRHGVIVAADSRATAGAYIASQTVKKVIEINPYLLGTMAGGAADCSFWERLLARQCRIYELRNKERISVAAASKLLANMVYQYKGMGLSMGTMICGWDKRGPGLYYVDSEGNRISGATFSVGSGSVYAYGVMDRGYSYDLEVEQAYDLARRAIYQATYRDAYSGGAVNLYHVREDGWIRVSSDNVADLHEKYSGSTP
Method in brief: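 Human 20S proteasome was preincubated with inhibitor. Chymotrypsin-like activity was then measured before and after removal of free inhibitor by dialysis (wash-out), with reference reversible and irreversible inhibitors run alongside.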

[7] = molecular target: T3, Lysosomal protective protein (Homo sapiens, UniProt P10619); experiment: Inhibition of recombinant cathepsin A (unknown origin) using Mca-Arg-Pro-Pro-Gly-Phe-Ser-Ala-Phe-Lys(Dnp)-OH as substrate incubated with enzyme for 5 mins prior to substrate challenge for 2 hrs by spectrofluorometer analysis
T3 sequence (P10619 whole entry): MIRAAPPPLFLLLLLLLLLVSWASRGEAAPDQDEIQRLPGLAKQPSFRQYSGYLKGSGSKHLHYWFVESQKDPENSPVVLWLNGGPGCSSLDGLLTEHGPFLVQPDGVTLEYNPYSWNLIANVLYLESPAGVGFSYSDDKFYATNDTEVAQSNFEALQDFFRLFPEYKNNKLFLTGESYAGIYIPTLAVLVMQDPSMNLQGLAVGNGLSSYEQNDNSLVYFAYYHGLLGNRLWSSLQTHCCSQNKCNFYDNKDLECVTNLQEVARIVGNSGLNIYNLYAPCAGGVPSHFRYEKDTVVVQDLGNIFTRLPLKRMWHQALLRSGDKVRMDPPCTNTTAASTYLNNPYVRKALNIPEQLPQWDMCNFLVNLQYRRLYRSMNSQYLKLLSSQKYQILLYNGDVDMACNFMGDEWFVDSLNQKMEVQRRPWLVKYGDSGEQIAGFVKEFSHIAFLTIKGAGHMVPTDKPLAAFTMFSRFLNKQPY

HCT-116 [8] = experiment: Induction of apoptosis in human HCT116 cells assessed as increase in PARP cleavage by immunoblot analysis; assay type: functional, cell-based
Method in brief: (§1)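 HCT116 cells were treated with compound or DMSO vehicle. Lysates were immunoblotted for p53 accumulation and for cleaved PARP as the apoptosis marker.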

Cathepsin G = molecular target: T4, Cathepsin G (Homo sapiens, UniProt P08311); experiment: Inhibition of recombinant cathepsin G (unknown origin) using Suc-Ala-Ala-Pro-Phe-AMC as substrate by spectrofluorometer analysis
T4 sequence (P08311 whole entry): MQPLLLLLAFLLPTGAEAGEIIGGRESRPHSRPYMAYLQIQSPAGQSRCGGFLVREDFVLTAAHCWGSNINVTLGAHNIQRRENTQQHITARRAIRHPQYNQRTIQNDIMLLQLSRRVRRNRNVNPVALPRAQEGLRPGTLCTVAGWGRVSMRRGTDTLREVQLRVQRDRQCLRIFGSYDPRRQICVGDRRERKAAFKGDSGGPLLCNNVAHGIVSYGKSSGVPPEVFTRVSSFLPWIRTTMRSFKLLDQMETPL

HCT-116 [9] = experiment: Induction of apoptosis in human HCT116 cells assessed as increase in p53 expression by immunoblot analysis; assay type: functional, cell-based; method in brief: as §1
Cathepsin B = Cathepsin B (Homo sapiens, UniProt P07858); experiment: Inhibition of recombinant cathepsin B (unknown origin) using Z-Leu-Arg-AMC as substrate by spectrofluorometer analysis
[10] = molecular target: T5, Proteasome Macropain subunit MB1 (Homo sapiens, UniProt P28074); experiment: Inhibition of beta5 subunit of constitutive proteasome (unknown origin) by active-site ELISA
T5 sequence (P28074 whole entry): T2 sequence (whole entry)

HCT-116 [11] = experiment: Cell cycle arrest in human HCT116 cells assessed as accumulation at G1 phase at 100 nM after 24 hrs by propidium iodide staining based flow cytometry (reference value: 35.6%); assay type: functional
HCT-116 [12] = experiment: Cell cycle arrest in human HCT116 cells assessed as accumulation at S phase at 100 nM after 24 hrs by propidium iodide staining based flow cytometry (reference value: 45.3%); assay type: functional
HCT-116 [13] = experiment: Cell cycle arrest in human HCT116 cells assessed as accumulation at G2/M phase at 100 nM after 24 hrs by propidium iodide staining based flow cytometry (reference value: 19.1%); assay type: functional

| SMILES | IC50 (26S proteasome [1]) [nM] | IC50 (26S proteasome [2]) [nM] | IC50 (26S proteasome [3]) [nM] | IC50 (HCT-116 [4]) [nM] | other results |
| --- | --- | --- | --- | --- | --- |
| CC(C)C[C@H](NC(=O)[C@H](CC(=O)NCCC(COCc1ccccc1)COCc1ccccc1)NC(=O)c1cnccn1)B1O[C@@H]2C[C@@H]3C[C@@H](C3(C)C)[C@]2(C)O1 | 3300 | 7.1 | 210 | 45 | – |
| CNC(=O)C[C@H](NC(C)=O)C(=O)N[C@@H](CC(C)C)B1O[C@@H]2C[C@@H]3C[C@@H](C3(C)C)[C@]2(C)O1 | > 10000 | 54 | 500 | 2500 | – |
| CC(=O)N[C@@H](CSC(=O)[C@]1([C@@H](O)C(C)C)NC(=O)[C@H](C)[C@@H]1O)C(=O)O [LACTACYSTIN] | – | – | – | – | IC50 [5]: > 3000 nM |
| CC(=O)N[C@@H](CCC(=O)NCCCC(COCc1ccccc1)COCc1ccccc1)C(=O)N[C@@H](CC(C)C)B1O[C@@H]2C[C@@H]3C[C@@H](C3(C)C)[C@]2(C)O1 | 3000 | 4.1 | 46 | 67.2 | – |
| CC(=O)N[C@@H](CCC(=O)NCCC(COCc1ccccc1)COCc1ccccc1)C(=O)N[C@@H](CC(C)C)B1O[C@@H]2C[C@@H]3C[C@@H](C3(C)C)[C@]2(C)O1 | 2500 | 5.7 | 76 | 110 | – |
| CC(=O)N[C@@H](CC(=O)NCC(COCc1ccccc1)COCc1ccccc1)C(=O)N[C@@H](CC(C)C)B1O[C@@H]2C[C@@H]3C[C@@H](C3(C)C)[C@]2(C)O1 | 1100 | 3.9 | 140 | 45.4 | – |
| CC(=O)N[C@@H](CC(=O)NCC(COCc1ccccc1)COCc1ccccc1)C(=O)N[C@@H](CC(C)C)B(O)O | – | 7.7 | – | 79.6 | – |
| CC(C)C[C@H](NC(=O)[C@H](CC(=O)NCCC(COCc1ccccc1)COCc1ccccc1)NC(=O)c1ccccc1)B1O[C@@H]2C[C@@H]3C[C@@H](C3(C)C)[C@]2(C)O1 | 2700 | 7.8 | 130 | 60 | – |
| CC(=O)N[C@@H](CC(=O)NCCCC(COCc1ccccc1)COCc1ccccc1)C(=O)N[C@@H](CC(C)C)B1O[C@@H]2C[C@@H]3C[C@@H](C3(C)C)[C@]2(C)O1 | 2700 | 4.1 | 120 | 43 | – |
| CC(C)C[C@H](NC(=O)[C@H](CC(=O)NCCC(COCc1ccccc1)COCc1ccccc1)NC(=O)c1cccc(-c2ccccc2)n1)B1O[C@@H]2C[C@@H]3C[C@@H](C3(C)C)[C@]2(C)O1 | > 10000 | 7.5 | 1000 | 260 | – |
| CC(C)C[C@H](NC(=O)CNC(=O)c1cc(Cl)ccc1Cl)B1OC(=O)CC(CC(=O)O)(C(=O)O)O1 (some centres not stated) | – | – | – | – | T1/2 [6]: 18 min |
| CC[C@H](C)[C@@H]1C(=O)O[C@H]1C(=O)N[C@H]1C[C@@H]1C[C@@H](CCc1ccccc1)NC(=O)[C@H](C)NC(=O)OCc1ccccc1 | – | 5.7 | – | 1820 | – |
| CC[C@H](C)[C@@H]1C(=O)O[C@H]1C(=O)N[C@H]1C[C@H]1C[C@H](NC(=O)[C@H](C)N)C(=O)O [BELACTOSIN A] | – | 1400 | – | – | – |
| CC(=O)N[C@@H](CC(=O)NCCCCOCc1ccccc1)C(=O)N[C@@H](CC(C)C)B1O[C@@H]2C[C@@H]3C[C@@H](C3(C)C)[C@]2(C)O1 | 2170 | 4.8 | 170 | 130 | IC50 [7]: > 30000 nM; Activity (HCT-116 [8]): Active; IC50 (Cathepsin G): > 30000 nM; Activity (HCT-116 [9]): Active; IC50 [5]: 59 nM; IC50 (Cathepsin B): > 30000 nM; IC50 [10]: 280 nM; Activity (HCT-116 [11]): 22.9%; Activity (HCT-116 [12]): 26.6%; Activity (HCT-116 [13]): 50.5% |
| CC(C)C[C@H](NC(=O)[C@H](Cc1ccccc1)NC(=O)c1cnccn1)B(O)O [BORTEZOMIB] | – | – | – | 5 | IC50 [7]: 9200 nM; IC50 (Cathepsin G): 3100 nM; IC50 (Cathepsin B): > 30000 nM; Activity (HCT-116 [11]): 3%; Activity (HCT-116 [12]): 21%; Activity (HCT-116 [13]): 76% |
| CC(=O)N[C@@H](CCC(=O)NCC(COCc1ccccc1)COCc1ccccc1)C(=O)N[C@@H](CC(C)C)B1O[C@@H]2C[C@@H]3C[C@@H](C3(C)C)[C@]2(C)O1 | 2400 | 5.1 | 75 | 63.6 | – |
| CC(C)C[C@H](NC(=O)[C@H](CC(=O)NCCC(COCc1ccccc1)COCc1ccccc1)NC(=O)c1cc(Cl)ccc1Cl)B1O[C@@H]2C[C@@H]3C[C@@H](C3(C)C)[C@]2(C)O1 | > 10000 | 5.9 | 250 | 140 | – |
| CC(C)C[C@H](NC(=O)[C@H](CCc1ccccc1)NC(=O)CN1CCOCC1)C(=O)N[C@@H](Cc1ccccc1)C(=O)N[C@@H](CC(C)C)C(=O)[C@@]1(C)CO1 [CARFILZOMIB] | – | – | – | – | IC50 [7]: > 30000 nM; IC50 (Cathepsin G): > 30000 nM; IC50 (Cathepsin B): 11000 nM |
| CC[C@H](C)[C@@H]1C(=O)O[C@H]1C(=O)NCCC(COCc1ccccc1)COCc1ccccc1 | – | 29 | – | > 10000 | – |
| CC(=O)N[C@@H](CC(=O)NCCC(COCc1ccccc1)COCc1ccccc1)C(=O)N[C@@H](CC(C)C)B1O[C@@H]2C[C@@H]3C[C@@H](C3(C)C)[C@]2(C)O1 | 2700 | 2.7 | 150 | 31.8 | IC50 [7]: > 30000 nM; Activity (HCT-116 [8]): Active; IC50 (Cathepsin G): > 30000 nM; Activity (HCT-116 [9]): Active; IC50 [5]: 31 nM; IC50 (Cathepsin B): > 30000 nM; IC50 [10]: 140 nM; Activity (HCT-116 [11]): 3.2%; Activity (HCT-116 [12]): 25.1%; Activity (HCT-116 [13]): 71.7% |
